Experimental data published in PMC12065821 (Scientific Reports, 2025).
Where a SMILES comes first, the peptide text is derived from it. Bridges are numbered along the chain shown (N, C = ends). [ ]: non-standard residue; d: D form. The star is where a group is joined. Heptanoyl(6-Me) = CC(C)CCCCC(=O)*; Dab = NCC[C@H](N)C(=O)O

Assays:
[1] = cited from earlier work
[2] = cited from earlier work; remark: listed apart in the source
[3] = Plasma PK of CMS/CMS-E2 and formed colistin/colistin B; format: in vivo, rats; details: rat plasma, LC-MS/MS, NCA, mean ± SD
In short: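 Male Sprague-Dawley rats were dosed once i.p. in saline, and serial jugular-vein blood was taken before and after dosing. Blood was heparinised (1%), spun at 4,982 × g for 10 min at 4 °C, and plasma stored at −70 °C. Plasma (40 µL) went through WCX solid-phase extraction with polymyxin B1 internal standard, then LC-MS/MS. Prodrug was total (acid-hydrolysed) minus free analyte. […] Values are mean ± SD, compared by Wilcoxon rank sum.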

[4] = PK-TD model, PK component; format: in vivo; details: rats, single i.p. CMS-E2 40 mg/kg CBA, one-compartment PK-TD model, mean ± SD
In short: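 Plasma prodrug and formed colistin/colistin B concentrations after i.p. dosing were fitted by a compartmental model. The final model used one compartment each for prodrug and formed drug, a conversion rate constant, and linear first-order total clearance from both. Fit was judged by R², AIC, BIC and visual inspection. Estimates are mean ± SD.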

[5] = Kidney PK of CMS/CMS-E2 and formed colistin/colistin B; format: in vivo, rats; details: for Kp: kidney (cortex) / plasma, colistin/colistin B; for Tmax formed colistin/colistin B in kidneys / Cmax formed colistin/colistin B in kidneys / AUC0-inf CMS/CMS-E2 in kidneys / Tmax CMS/CMS-E2 in kidneys / t1/2 CMS/CMS-E2 in kidneys / Cmax CMS/CMS-E2 in kidneys: rat kidney cortex, LC-MS/MS; for Tmax formed colistin/colistin B in kidneys / AUC0-inf CMS/CMS-E2 in kidneys / Tmax CMS/CMS-E2 in kidneys / t1/2 CMS/CMS-E2 in kidneys: NCA; for Cmax formed colistin/colistin B in kidneys / Cmax CMS/CMS-E2 in kidneys: mean ± SD
In short: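 Male Sprague-Dawley rats (300 ± 15 g) got one i.p. dose in saline. At each sampling time rats were anaesthetised with tiletamine-zolazepam (40 mg/kg) and killed, and the left kidney was frozen at −70 °C. Kidney cortex was homogenised in saline (1:10 m/v, 1% BSA). Samples went through WCX solid-phase extraction with polymyxin B1 internal standard, then LC-MS/MS. Prodrug was calculated as total (after […] sulfuric acid hydrolysis) minus free colistin/colistin B. Parameters came from non-compartmental analysis.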

rats [6] = assay: Regression of kidney colistin/colistin B concentrations against CR, BUN, SQS; format: in vivo; details: 95% CI
rats [7] = assay: Maximal tolerability dose; format: in vivo; details: intraperitoneal
rats [8] = assay: Renal histological examination; format: in vivo; details: rat kidney; for maximal SQS: mean ± SD, SD
rats [9] = assay: PK-TD model, TD component; format: in vivo; details: i.p., mean ± SD
In short: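 Plasma creatinine and BUN time courses were linked to plasma colistin/colistin B through an indirect hypothetical effect compartment. K_e is the rate constant from the central to the effect compartment. The effect was linear: E = E₀ + S·C_e, with E₀ the pre-dose baseline. T_lag was calculated as 1/K_e. Fit was judged by R², AIC, BIC and visual inspection. Parameters are mean ± SD.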

rats [10] = assay: Kidney injury biomarkers: plasma CR and BUN; format: in vivo; details: rat plasma, mean ± SD
In short: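 Rats (male Sprague-Dawley) received one i.p. injection in saline, with a saline control group. Plasma came from serial heparinised jugular-vein samples, plus blood taken at sacrifice in a second cohort. Creatinine and blood urea nitrogen were measured on an automatic biochemical analyser. Peak levels and times to peak were taken from the time profiles and given as mean ± SD.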

[11] = single i.p. CMS or CMS-E2 20 mg/kg CBA
[12] = single i.p. CMS-E2 40 mg/kg CBA
[13] = single i.p. CMS or CMS-E2 20 mg/kg CBA, SD
[14] = single i.p. CMS-E2 40 mg/kg CBA, SD
[15] = rats, single i.p. CMS or CMS-E2 20 mg/kg CBA

Molecule: CC(C)CCCCC(=O)N[C@@H](CCN)C(=O)N[C@H](C(=O)N[C@@H](CCN)C(=O)N[C@H]1CCNC(=O)[C@H]([C@@H](C)O)NC(=O)[C@H](CCN)NC(=O)[C@H](CCN)NC(=O)[C@H](CC(C)C)NC(=O)[C@@H](CC(C)C)NC(=O)[C@H](CCN)NC1=O)[C@@H](C)O [colistin B] ({Heptanoyl(6-Me)}-[Dab]T[Dab][Dab][Dab][dL]L[Dab][Dab]T; lactam 4-C)
- clearance after the colistin sulfate [1]: 5.2 ± 0.4 mL/min/kg
- clearance relative to colistin [1]: almost half
- clearance when administered as a single component [1]: 3.05 ± 0.62 mL/min/kg
- plasma protein binding [2]: 41.7 ± 12.4%
- AUC0-inf formed colistin/colistin B in plasma [3, 11]: 4140 ± 1260 ng·h/mL
- Cmax formed colistin/colistin B in plasma [3, 11]: 1140 ± 217 ng/mL
- Tmax formed colistin/colistin B in plasma [3, 11]: 1.67 ± 0.471 h
- t1/2 formed colistin/colistin B in plasma [3, 11]: 1.22 ± 0.313 h
- AUC0-inf formed colistin/colistin B in plasma [3, 12]: 35500 ± 23900 ng·h/mL
- Cmax formed colistin/colistin B in plasma [3, 12]: 7080 ± 2770 ng/mL
- Tmax formed colistin/colistin B in plasma [3, 12]: 4.71 ± 0.881 h
- t1/2 formed colistin/colistin B in plasma [3, 12]: 2.13 ± 0.827 h
- CLcolistin/colistin B (total body clearance) [4]: 1.89 ± 0.809 mL/min/kg
- Kp ([5]; male, Sprague-Dawley, rat, ip, 20 mg/kg CBA, Kidney/plasma ratio of AUC0-inf, rats, single i.p. CMS or CMS-E2 20 mg/kg CBA): 19.7
- Kp ([5]; male, Sprague-Dawley, rat, ip, 40 mg/kg CBA, Kidney/plasma ratio of AUC0-inf, rats, single i.p. CMS-E2 40 mg/kg CBA): 39.6
- Kp ([5]; male, Sprague-Dawley, rat, ip, 40 mg/kg CBA, Kidney/plasma ratio of Cmax, rats, single i.p. CMS-E2 40 mg/kg CBA): 20.1
- tissue level at time at 8 h ([5]; male, Sprague-Dawley, rat, kidney cortex, ip, 20 mg/kg CBA, SD): 4860 ± 2360 ng/g
- tissue level at time at 24 h ([5]; male, Sprague-Dawley, rat, kidney cortex, ip, 40 mg/kg CBA, SD): 11500 ± 1740 ng/g
- Tmax formed colistin/colistin B in kidneys [5, 11]: 4 h
- Cmax formed colistin/colistin B in kidneys [5, 13]: 17.6 ± 6.79 µg/g
- Tmax formed colistin/colistin B in kidneys [5, 12]: 10 h
- Cmax formed colistin/colistin B in kidneys [5, 14]: 148 ± 32.8 µg/g
- Kidney/plasma ratio of Cmax, colistin/colistin B [5, 15]: 15.4
- regression coefficient between kidney concentration and SQS (rats [6]; ordered logistic regression): 0.03
- regression coefficient between kidney concentration and contemporaneous BUN (rats [6]; simple linear regression): 0.08
- regression coefficient between kidney concentration and contemporaneous CR (rats [6]; simple linear regression): 1.58

Molecule: Colistin B methanesulphonate [CMS-E2]
- maximal tolerability dose (rats [7]): 40 mg/kg CBA
- histological lesions during the first 2 h (rats [8]; PAS stain, single i.p. CMS or CMS-E2 20 mg/kg CBA): No obvious histological lesion
- maximal SQS (rats [8]; [11]): 0.667 ± 0.577
- histological damage at time points other than 4 h (rats [8]; single i.p. CMS-E2 20 mg/kg CBA): no obvious damage was observed
- recovery of histological damage at 24 h (rats [8]; [12]): all damage was completely recovered
- maximal SQS (rats [8]; [12]): 2.33 ± 1.16
- S (slope between colistin/colistin B concentration in effect compartment and CR) (rats [9]; E = E0 + S·Ce): 13.0 ± 3.52 mmol/g
- Ke (rate from colistin/colistin B central compartment to effect compartment), BUN (rats [9]; indirect link PK-TD model, effect = BUN): 0.182 ± 0.164 h⁻¹
- Ke (rate from colistin/colistin B central compartment to effect compartment), CR (rats [9]; indirect link PK-TD model, effect = plasma CR): 0.814 ± 0.524 h⁻¹
- Tlag (lag time), BUN (rats [9]; reciprocal of Ke, effect = BUN): 11.9 ± 9.46 h
- Tlag (lag time), CR (rats [9]; reciprocal of Ke, effect = plasma CR): 1.83 ± 1.05 h
- AUC0-inf CMS/CMS-E2 in plasma [3, 11]: 37200 ± 10500 ng·h/mL
- CL/F CMS/CMS-E2 [3, 11]: 9.90 ± 3.34 mL/min/kg
- Cmax CMS/CMS-E2 in plasma [3, 11]: 19100 ± 4500 ng/mL
- Tmax CMS/CMS-E2 in plasma [3, 11]: 0.500 ± 0.00 h
- Vd/F CMS/CMS-E2 [3, 11]: 0.464 ± 0.108 L/kg
- t1/2 CMS/CMS-E2 in plasma [3, 11]: 0.573 ± 0.16 h
- AUC0-inf CMS/CMS-E2 in plasma [3, 12]: 226000 ± 125000 ng·h/mL
- CL/F CMS/CMS-E2 [3, 12]: 4.18 ± 2.56 mL/min/kg
- Cmax CMS/CMS-E2 in plasma [3, 12]: 50900 ± 23500 ng/mL
- Tmax CMS/CMS-E2 in plasma [3, 12]: 1.75 ± 0.433 h
- Vd/F CMS/CMS-E2 [3, 12]: 0.497 ± 0.278 L/kg
- t1/2 CMS/CMS-E2 in plasma [3, 12]: 1.57 ± 0.522 h
- CLCMS/CMS-E2 (total body clearance) [4]: 3.20 ± 1.74 mL/min/kg
- Ka CMS/CMS-E2 (absorption rate) [4]: 0.673 ± 0.208 h⁻¹
- V (volume of distribution) [4]: 0.291 ± 0.105 L/kg
- AUC0-inf CMS/CMS-E2 in kidneys [5, 11]: 289 µg·h/g
- Tmax CMS/CMS-E2 in kidneys [5, 11]: 2 h
- t1/2 CMS/CMS-E2 in kidneys [5, 11]: 0.56 h
- Cmax CMS/CMS-E2 in kidneys [5, 13]: 105 ± 25.3 µg/g
- AUC0-inf CMS/CMS-E2 in kidneys [5, 12]: 2496 µg·h/g
- Tmax CMS/CMS-E2 in kidneys [5, 12]: 4 h
- t1/2 CMS/CMS-E2 in kidneys [5, 12]: 2.02 h
- Cmax CMS/CMS-E2 in kidneys [5, 14]: 379 ± 85.5 µg/g
- Kidney/plasma ratio of Cmax, CMS/CMS-E2 [5, 15]: 5.50
- Kidney/plasma ratio of Cmax, CMS/CMS-E2 ([5]; rats, single i.p. CMS-E2 40 mg/kg CBA): 7.44
- peak BUN level (rats [10]; [11]): 12.4 ± 5.21 mmol/L
- peak CR level (rats [10]; [11]): 33.4 ± 3.44 µmol/L
- time of peak BUN (rats [10]; [11]): 6.00 ± 0.00 h
- time of peak CR level (rats [10]; [11]): 4.67 ± 1.89 h
- peak BUN level (rats [10]; [12]): 23.0 ± 5.59 mmol/L
- peak CR level (rats [10]; [12]): 104 ± 40.4 µmol/L
- time of peak BUN (rats [10]; [12]): 11.1 ± 3.00 h
- time of peak CR level (rats [10]; [12]): 8.86 ± 3.18 h
